Data: publication PMC3586205 (European journal of pharmacology, 2012)
pKi: −log10 of the molar value. “Also recorded” adds a separate entry of the source. Like-named read-outs stand apart in the source and are kept apart here.

Experiments:
food intake in mice [1] = assay: Feeding behavior: 1-h food intake after 24-h food deprivation; type: in vivo; conditions: for decrease in feeding compared to vehicle: 60 min pre-session, significant
[2] = biological target: T1, human cannabinoid CB1 receptor (Homo sapiens, UniProt P21554); conditions: cited from earlier work
T1 sequence (P21554 whole entry): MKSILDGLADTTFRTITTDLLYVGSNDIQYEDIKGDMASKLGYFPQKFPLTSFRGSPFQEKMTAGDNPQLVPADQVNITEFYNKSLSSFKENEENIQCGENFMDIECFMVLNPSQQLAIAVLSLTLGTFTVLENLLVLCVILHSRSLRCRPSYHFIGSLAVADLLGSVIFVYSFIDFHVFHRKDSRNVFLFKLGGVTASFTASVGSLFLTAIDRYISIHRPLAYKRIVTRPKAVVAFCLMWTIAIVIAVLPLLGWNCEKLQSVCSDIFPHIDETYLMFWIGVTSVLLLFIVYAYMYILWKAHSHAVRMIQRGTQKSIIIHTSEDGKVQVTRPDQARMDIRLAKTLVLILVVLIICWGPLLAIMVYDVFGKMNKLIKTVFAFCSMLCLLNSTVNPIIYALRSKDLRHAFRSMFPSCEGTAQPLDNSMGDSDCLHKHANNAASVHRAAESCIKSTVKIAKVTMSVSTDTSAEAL

[3] = biological target: T2, human cannabinoid CB2 receptor (Homo sapiens, UniProt P34972); conditions: read-out: CB2 Ki (± SEM), displacement of [3H]CP55,940, cited from earlier work
T2 sequence (P34972 whole entry): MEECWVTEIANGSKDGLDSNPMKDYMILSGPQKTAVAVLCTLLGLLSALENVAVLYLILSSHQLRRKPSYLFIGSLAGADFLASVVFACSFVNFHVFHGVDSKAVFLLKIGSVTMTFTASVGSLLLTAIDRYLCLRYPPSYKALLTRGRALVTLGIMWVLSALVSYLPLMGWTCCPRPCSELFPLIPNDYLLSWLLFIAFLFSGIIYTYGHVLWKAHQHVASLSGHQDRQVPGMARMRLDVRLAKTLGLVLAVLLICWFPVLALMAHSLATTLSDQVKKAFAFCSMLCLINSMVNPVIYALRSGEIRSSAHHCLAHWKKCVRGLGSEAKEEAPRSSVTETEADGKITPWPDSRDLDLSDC

[4] = tested on: spontaneous activity in mice; conditions: cited from earlier work; for SA ED50 (95% confidence limits): i.v.
[5] = tested on: rectal temperature in mice; conditions: cited from earlier work; for RT ED50 (95% confidence limits): i.v.; for RT (maximum effect): 30 mg/kg i.v.
ring immobility in mice = conditions: cited from earlier work
[6] = biological target: T1, human cannabinoid CB1 receptor; assay: Cannabinoid CB1 receptor radioligand binding, displacement of [3H]CP55,940
[7] = biological target: T2, human cannabinoid CB2 receptor; assay: Cannabinoid CB2 receptor radioligand binding, displacement of [3H]CP55,940
Summary of the method: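 CHO cells stably expressing human CB2 receptor; membranes made in 50 mM Tris-HCl, 3 mM MgCl2, 1 mM EGTA, pH 7.4. Membrane (10 μg protein) incubated with 1 nM [3H]CP55,940 and varying test compound in 50 mM Tris-HCl pH 7.4, 3 mM MgCl2, 0.2 mM EGTA, 0.5% BSA, 60 min at 30 °C. Non-specific binding was taken with 1 μM unlabeled CP55,940. Bound and free were separated by GF/B filtration with cold Tris-BSA washes, then counted by liquid scintillation.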

[8] = tested on: tail flick latency in mice; conditions: cited from earlier work; for %MPE tail flick ED50 (95% confidence limits): i.v.; for %MPE tail flick (maximum effect): 30 mg/kg i.v.; for %MPE, maximum possible antinociceptive effect in tail flick (maximum effect): 10 mg/kg i.v.
[9] = tested on: cannabinoid agonist-like effects in mice; conditions: cited from earlier work; for profile in test battery: ref Wiley et al. (2011); for % of maximal cannabinoid agonist-like activity in each of the four tests: ref Wiley et al. (2012)
[10] = tested on: spontaneous activity in mice; assay: Spontaneous; type: in vivo; conditions: 30 mg/kg i.v.
Summary of the method: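 Separate groups of mice per dose were injected i.v. with vehicle (ethanol:Emulphor-620:saline 1:1:18) or test compound. Five minutes later each was placed in an activity chamber for 10 min. Total photobeam interruptions were counted and expressed as % inhibition of the vehicle group. ED50s were derived by log-dose linear regression, taking 90% inhibition as maximal.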

[11] = tested on: tail flick latency in mice; assay: Tail flick antinociception, mouse test battery; type: in vivo; conditions: 30 mg/kg i.v.
Summary of the method: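 Baseline tail-flick latency was taken to radiant heat (bright light) before i.v. injection of vehicle (ethanol:Emulphor-620:saline 1:1:18) or test compound. Latency was re-measured 20 min post-injection with a 10 s cutoff. Result expressed as %MPE = [(test−control latency)/(10−control)] × 100, separate groups per dose.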

food intake in mice [12] = conditions: ref Wiley et al., cited from earlier work; for dose (as low as) that suppressed eating: same food intake protocol, 2005
[13] = read-out: CB1 Ki (± SEM), displacement of [3H]CP55,940, ref Wiley et al. (2012)
[14] = read-out: CB1 Ki (± SEM), displacement of [3H]CP55,940, ref Wiley et al. (2011)
[15] = 30 mg/kg i.v., ref Wiley et al. (2001)
[16] = present study and H.A. Navarro, personal communication
[17] = 3 mg/kg i.v., ref Wiley et al. (2012)
[18] = read-out: CB1 receptor binding affinity Ki, ref Wiley et al., 2005
[19] = 10 mg/kg i.v., stim=stimulation, ref Wiley et al. (2012)
[20] = 10 mg/kg i.v., ref Wiley et al. (2012)

N-allyl carboxamide analog [Compound O-4373]
decrease in feeding compared to vehicle (food intake in mice [1]; 30 mg/kg i.p.): 73%
pKi [2, 13]: 6.83
pKi ([3]; ref Wiley et al. (2012)): 5.77
SA ED50 (95% confidence limits) ([4]; ref Wiley et al. (2012)): 2.3 (1.0–5.2) mg/kg
RT ED50 (95% confidence limits) ([5]; ref Wiley et al. (2012)): 2.9 (2.1–5.0) mg/kg
RI ED50 (95% confidence limits) (ring immobility in mice; i.v., ref Wiley et al. (2012)): 4.2 (2.5–7.0) mg/kg

Cc1c(C(=O)NCC2CCC(CNS(C)(=O)=O)CC2)nn(-c2ccc(Cl)cc2Cl)c1-c1ccc(Cl)cc1 (centres unmarked) [13226–70, 5-(4-chlorophenyl)-1-(2,4-dichlorophenyl)–N-{[4-(methanesulfonamido-methyl)cyclohexyl]methyl}-4-methyl-1H-pyrazole-3-carboxamide]
effect on food intake (food intake in mice [1]; doses up to 30 mg/kg i.p.): failed to alter food intake

CC1=CC[C@@H]2[C@@H](C1)c1ccc(CC#CCCCC(=O)NCCc3ccc(S(N)(=O)=O)cc3)cc1OC2(C)C [Compound O-1720]
pKi ([6]; read-out: CB1 Ki (± SEM), displacement of [3H]CP55,940): 6.04
pKi ([7]; read-out: CB2 Ki (± SEM), displacement of [3H]CP55,940): 6.10
decrease in feeding compared to vehicle (food intake in mice [1]; 100 mg/kg i.p.): 24%
dose that significantly decreased feeding (food intake in mice [1]; i.p.): 100 mg/kg

CCS(=O)(=O)NCCCCC(C)(C)c1cc(O)c2c(c1)OC(C)(C)[C@@H]1CC=C(C)C[C@@H]21 [Compound O-2113, N-{5-[(6aR,10aR)-1-hydroxy-6,6,9-tri-methyl-6a,7,10,10a-tetrahydro-6H-benzo[c]chromen-3-yl]-5-methylhexyl}ethanesulfonamide]
decrease in feeding compared to vehicle (food intake in mice [1]; 30 mg/kg i.p.): 97%
dose that significantly decreased feeding (food intake in mice [1]; i.p.): 30 mg/kg
pKi [2, 14]: 8.77
pKi ([3]; ref Wiley et al. (2011)): 10.10
SA ED50 (95% confidence limits) ([4]; ref Wiley et al. (2011)): 0.4 (0.1–1.8) mg/kg
%MPE tail flick ED50 (95% confidence limits) ([8]; ref Wiley et al. (2011)): 0.3 (0.1–1) mg/kg
RT ED50 (95% confidence limits) ([5]; ref Wiley et al. (2011)): 1.4 (0.3–4.6) mg/kg
profile in test battery [9]: exhibit agonist-like in vivo effects

CCCCC(C)c1ccc(-c2c(C)c(C(=O)NN3CCCCC3)nn2-c2ccc(Cl)cc2Cl)cc1 (centres unmarked) [Compound O-1690, 1-(2,4-dichlorophenyl)-5-[4-(hexan-2-yl)phenyl]-4-methyl-N-(piperidin-1-yl)-1H-pyrazole-3-carboxamide]
effect on food intake (food intake in mice [1]; doses up to 30 mg/kg i.p.): did not alter food intake
pKi ([2]; read-out: CB1 Ki (± SEM), displacement of [3H]CP55,940, ref Wiley et al. (2001)): 8.59
SA (maximum effect) [4, 15]: inactive (30)
%MPE tail flick (maximum effect) ([8]; ref Wiley et al. (2001)): inactive (30)
RT (maximum effect) ([5]; ref Wiley et al. (2001)): inactive (30)
RI (maximum effect) (ring immobility in mice; [15]): inactive (30)
activity in test battery when tested alone ([9]; ref Wiley et al., 2001): inactive

Hemopressin [reference compound]
displacement of [3H]CP55,940 from CB1 receptors [6, 16]: failed to displace
displacement of [3H]CP55,940 from CB2 receptors [7, 16]: failed to displace
effect on food intake (food intake in mice [1]; doses up to 3 mg/kg i.p.): did not affect food intake; also recorded: did not affect feeding

CC1=CC[C@@H]2[C@@H](C1)c1c(O)cc(C(C)(C)CCCCCC(=O)NCCc3ccc(S(N)(=O)=O)cc3)cc1OC2(C)C [Compound O-1689, 7-[(6aR,10aR)-1-hydroxy-6,6,9-trimethyl-6a,7,10,10a-tetrahydro-6H-benzo[c]chromen-3-yl]-7-methyl-N-(4-sulfamoylphenethyl]octanamide]
pKi [6]: 7.42
effect on food intake (food intake in mice [1]; i.p., doses not stated in text (Fig. 2)): failed to affect food intake
SA, % inhibition of activity of vehicle control group (maximum effect) [10]: 46% (30)
%MPE tail flick (maximum effect) [11]: inactive (30)

CCS(=O)(=O)NCCCC#CCc1cc(O)c2c(c1)OC(C)(C)[C@@H]1CC=C(C)C[C@@H]21 [Compound O-1991, N-{6-[(6aR,10aR)-1-hydroxy-6,6,9-trimethyl-6a,7,10,10a-tetrahydro-6H-benzo[c]chromen-3-yl]hex-4-yn-1-yl}ethane-sulfonamide]
decrease in feeding compared to vehicle (food intake in mice [1]; 56 mg/kg i.p.): 79%
dose that significantly decreased feeding (food intake in mice [1]; i.p.): 56 mg/kg
pKi [2, 14]: 7.52
pKi ([3]; ref Wiley et al. (2011)): 8.85
SA ED50 (95% confidence limits) ([4]; ref Wiley et al. (2011)): 2 (1–3) mg/kg
%MPE tail flick ED50 (95% confidence limits) ([8]; ref Wiley et al. (2011)): 0.9 (0.6–1.4) mg/kg
RT ED50 (95% confidence limits) ([5]; ref Wiley et al. (2011)): 0.8 (0.4–1.6) mg/kg
profile in test battery [9]: exhibit agonist-like in vivo effects

3-bromopropyl carboxamide analog [Compound O-2154]
decrease in feeding compared to vehicle (food intake in mice [1]; 56 mg/kg i.p.): 60%
pKi [2, 13]: 7.42
pKi ([3]; ref Wiley et al. (2012)): 6.14
SA, % inhibition of activity of vehicle control group (single dose) [4, 17]: 70% (3)
%MPE in tail flick (single dose) [8, 17]: 50% (3)
RI, % time immobile (single dose) (ring immobility in mice; [17]): 35% (3)
% of maximal cannabinoid agonist-like activity in each of the four tests ([9]; 3 mg/kg): at least 50%

Cc1c(C(=O)NN2CCCCC2)nn(-c2ccc(Cl)cc2Cl)c1-c1ccc(CCCCCN=[N+]=[N-])cc1 [Compound O-3257, 5-(4-(5-azidopentyl)phenyl)-1-(2,4-dichlorophenyl)-4-methyl-N-(piperidin-1-yl)-1H-pyrazole-3-carboxamide, reference compound]
pKi [2, 18]: 8.66
dose (as low as) that suppressed eating (food intake in mice [12]): 1 mg/kg

Cc1c(C(=O)NN2CCCCC2)nn(-c2ccc(Cl)cc2Cl)c1-c1ccc(CCCCC[N+](=O)[O-])cc1 [Compound O-3259, 1-(2,4-dichlor-ophenyl)-4-methyl-5-(4-(5-nitropentyl)phenyl)–N-(piperidin-1-yl)-1H-pyrazole-3-carboxamide, reference compound]
pKi [2, 18]: 8.92
dose (as low as) that suppressed eating (food intake in mice [12]): 1 mg/kg

Cc1c(C(=O)NN2CCCCC2)nn(-c2ccc(Cl)cc2Cl)c1-c1ccc(Cl)cc1 [Rimonabant, reference compound]
decrease in feeding compared to vehicle (food intake in mice [1]; 1 mg/kg i.p.): 47%
decrease in feeding compared to vehicle (food intake in mice [1]; 10 mg/kg i.p.): 41%
SA, % inhibition of activity of vehicle control group (maximum effect) [4, 19]: stim (10)
%MPE, maximum possible antinociceptive effect in tail flick (maximum effect) ([8]; ref Wiley et al. (2012)): inactive (10)
RT, change in rectal temperature compared to pre-drug (maximum effect) [5, 20]: inactive (10)

3-cyanopropyl carboxamide analog [Compound O-2155]
decrease in feeding compared to vehicle (food intake in mice [1]; 30 mg/kg i.p.): 55%
pKi [2, 13]: 6.65
pKi ([3]; ref Wiley et al. (2012)): 5.73
SA, % inhibition of activity of vehicle control group (maximum effect) [4, 19]: 86% (10)
%MPE, maximum possible antinociceptive effect in tail flick (maximum effect) ([8]; ref Wiley et al. (2012)): 89% (10)
RI, % time immobile on elevated ring (maximum effect) (ring immobility in mice; [20]): 47% (10)
% of maximal cannabinoid agonist-like activity in each of the four tests ([9]; 10 mg/kg): at least 50%

CC1=CCC2C(C1)c1c(O)cc(CC#CCCCNS(C)(=O)=O)cc1OC2(C)C (centres unmarked) [Compound O-2050, 3-(6′-methane-sulfamidohex-2-yne)-Δ^8-tetrahydrocannabinol]
pKi ([2]; read-out: CB1 Ki (± SEM)): 8.60
pKi ([3]; ref Wiley et al. (2011)): 9.70
effect on food intake (food intake in mice [12]; same procedure, 2011): decrease food intake
SA, % inhibition of activity of vehicle control group (maximum effect) ([4]; 30 mg/kg i.v., ref Wiley et al. (2011)): 69% (30)
%MPE tail flick (maximum effect) ([8]; ref Wiley et al. (2011)): inactive (30)
RT (maximum effect) ([5]; ref Wiley et al. (2011)): inactive (30)
profile in test battery [9]: did not affect responses in the in vivo test battery

O=C(NN1CCCCC1)c1nn(-c2ccc(Cl)cc2Cl)c2cc(Br)ccc12 [Compound O-1654, 6-bromo-1-(2,4-dichlorophenyl)–N-(piperidin-1-yl)-1H-indazole-3-carboxamide]
pKi [6]: 6.06
pKi [7]: 5.93
effect on food intake (food intake in mice [1]; doses up to 100 mg/kg i.p.): did not affect food intake
